Data from ChEMBL document CHEMBL1131331, “Structure-activity studies on anticonvulsant sugar sulfamates related to topiramate. Enhanced potency with cyclic sulfate derivatives” (J Med Chem, 1998).

Assays:
Format in all cases: functional
[1] = tested on: Mus musculus; assay: Activity against maximal electroshock seizures in mice, 4 hr following oral administration of 75 mg/kg
Method in brief: (§1)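 Mouse maximal electroshock seizure test. An electric shock is applied through corneal electrodes, and block of the hind-limb tonic-extensor seizure is scored. Compounds are given orally, usually to 10 mice per group, and tested 4 h after dosing. The result is reported as percent of dosed animals protected at the stated dose.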

[2] = tested on: Mus musculus; assay: Activity against maximal electroshock seizures in mice, 4 hr following oral administration of 300 mg/kg of compound; method in brief: as §1
[3] = tested on: Mus musculus; assay: Effective dose against maximal electroshock seizures in mice, at 4 hr following oral administration of 10 mg/kg of compound
[4] = tested on: Mus musculus; assay: Inhibition of maximal electroshock seizures in mice, 4 hr following 10 mg/kg p.o. administration.; conditions: route oral; method in brief: as §1
[5] = tested on: Mus musculus; assay: Activity against maximal electroshock seizures in mice, 4 hr following oral administration of 35 mg/kg of compound; method in brief: as §1

Structure (SMILES) | Block [1] [%] | other results
CC1(C)O[C@H]2[C@@H]3OC(=S)O[C@@H]3CO[C@@]2(COS(N)(=O)=O)O1 | 12.5 | –
CC1(C)O[C@H]2[C@H]3C(CO[C@@]2(COS(N)(=O)=O)O1)C3(Cl)Cl (stereo partly drawn) | 0 | –
CC(=O)NS(=O)(=O)OC[C@@]12OC[C@H]3OC(C)(C)O[C@H]3[C@@H]1OC(C)(C)O2 | 30 | –
CC(OS(N)(=O)=O)[C@@]12OC[C@H]3OC(C)(C)O[C@H]3[C@@H]1OC(C)(C)O2 (stereo partly drawn) | 0 | –
NS(=O)(=O)OC[C@@]12CCC=C[C@@H]1CCC2 | 0 | –
CCC1(CC)O[C@@H]2[C@@H](CO[C@@]3(COS(N)(=O)=O)OC(CC)(CC)O[C@@H]23)O1 | 0 | Block [2]: 70%
CC1(C)O[C@H]2[C@@H]3OS(=O)O[C@@H]3CO[C@@]2(COS(N)(=O)=O)O1 (stereo partly drawn) | – | ED50 [3]: 5.7 mg/kg
CC1(C)O[C@H]2[C@@H]3OC(C(F)(F)F)(C(F)(F)F)O[C@@H]3CO[C@@]2(COS(N)(=O)=O)O1 | 40 | –
CCCCNS(=O)(=O)OC[C@@]12OC[C@H]3OC(C)(C)O[C@H]3[C@@H]1OC(C)(C)O2 | 80 | Block [4]: 0%
CC1(C)O[C@@H]2[C@@H](CC[C@@]3(COS(N)(=O)=O)CCC[C@@H]23)O1 | 0 | –
NS(=O)(=O)OC[C@@]12CCCC[C@@H]1CCC2 | 0 | –
C[C@H]1O[C@@H]2[C@@H](CO[C@@]3(COS(N)(=O)=O)OC(C)(C)O[C@@H]23)O1 | 0 | –
CC1(C)C[C@H]2[C@@H]3OC(C)(C)O[C@@H]3CC[C@@]2(COS(N)(=O)=O)C1 | 0 | –
CC1(C)O[C@H]2[C@@H]3OCO[C@@H]3CO[C@@]2(COS(N)(=O)=O)O1 | 0 | –
CC1(C)O[C@H]2[C@@H]3OS(=O)(=O)O[C@@H]3CO[C@@]2(COS(=O)(=O)N2CCN(Cc3ccccc3)CC2)O1 | 0 | –
NS(=O)(=O)OC[C@@]12OC[C@H]3O[C@@H](c4ccccc4)O[C@H]3[C@@H]1O[C@H](c1ccccc1)O2 | 0 | –
CC1(C)O[C@H]2[C@@H]3OC4(CCCC4)O[C@@H]3CO[C@@]2(COS(N)(=O)=O)O1 | 0 | –
CC1(C)O[C@H]2[C@@H]3OS(=O)(=O)O[C@@H]3CO[C@@]2(COS(=O)(=O)N2CCCCC2)O1 | 0 | –
CCO[C@@H]1[C@H](OCC)CO[C@@]2(COS(N)(=O)=O)OC(C)(C)O[C@@H]12 | 0 | Block [2]: 40%
CN(C[C@@]12OC[C@H]3OC(C)(C)O[C@H]3[C@@H]1OC(C)(C)O2)S(N)(=O)=O | 0 | –
CC1(C)O[C@H]2[C@@H]3OS(=O)(=O)O[C@@H]3CO[C@@]2(COC(N)=O)O1 | 0 | –
CC1(C)O[C@@H]2[C@@H](CO[C@@]3(COS(C)(=O)=O)OC(C)(C)O[C@@H]23)O1 | 0 | –
CC1(C)O[C@H]2CCCO[C@@]2(COS(N)(=O)=O)O1 | 0 | Block [2]: 100%
CC1(C)O[C@@H]2[C@@H](CO[C@@]3(CCS(N)(=O)=O)OC(C)(C)O[C@@H]23)O1 | 0 | –
NS(=O)(=O)OC[C@]12CCC[C@H]1[C@@H]1OS(=O)(=O)O[C@@H]1CC2 | 0 | –
NS(=O)(=O)OC[C@@]12OC[C@H]3OC4(CCCCC4)O[C@H]3[C@@H]1OC1(CCCCC1)O2 | 0 | –
CC[C@H]1O[C@@H]2[C@@H](CO[C@@]3(COS(N)(=O)=O)OC(C)(C)O[C@@H]23)O1 | 90 | Block [5]: 10%

Structure (SMILES) | Block [1] [%] | other results
CC[C@@]1(C)O[C@@H]2[C@@H](CO[C@@]3(COS(N)(=O)=O)OC(C)(C)O[C@@H]23)O1 | 90 | –
CC1(C)O[C@H]2C=CCO[C@@]2(COS(N)(=O)=O)O1 | – | Block [2]: 0%
Cc1ccc(S(=O)(=O)N=S2(=O)O[C@@H]3[C@@H](CO[C@@]4(COS(N)(=O)=O)OC(C)(C)O[C@@H]34)O2)cc1 (stereo partly drawn) | – | Block [2]: 80%
CC1(C)O[C@H]2[C@@H]3O[C@@H]3CO[C@@]2(COS(N)(=O)=O)O1 | 30 | –
C[C@@H]1O[C@@H]2[C@@H](CO[C@@]3(COS(N)(=O)=O)OC(C)(C)O[C@@H]23)O1 | 100 | Block [4]: 0%
NS(=O)(=O)OC[C@@]12OC[C@H]3OS(=O)(=O)O[C@H]3[C@@H]1OC1(CCCCC1)O2 | 0 | Block [2]: 10%
Cc1ccc(S(=O)(=O)/N=S2\O[C@@H]3[C@@H](CO[C@@]4(COS(N)(=O)=O)OC(C)(C)O[C@@H]34)O2)cc1 (stereo partly drawn) | 0 | Block [2]: 75%
CO[C@@H]1[C@H](OC)CO[C@@]2(COS(N)(=O)=O)OC(C)(C)O[C@@H]12 | 0 | –
CC1(C)O[C@H]2[C@@H]3O[C@H](C(C)(C)C)O[C@@H]3CO[C@@]2(COS(N)(=O)=O)O1 | 0 | –
CC1(C)O[C@@H]2[C@@H](CO[C@@]3(CNS(N)(=O)=O)OC(C)(C)O[C@@H]23)O1 | 0 | –
CC1(C)O[C@H]2[C@H](Br)[C@@H](Br)CO[C@@]2(COS(N)(=O)=O)O1 | 100 | Block [4]: 0%; ED50 [3]: 21 mg/kg
CC1(C)O[C@@H]2[C@@H](CO[C@@]3(COS(=O)(=O)NCc4ccccc4)OC(C)(C)O[C@@H]23)O1 | 0 | –
CC1(C)O[C@H]2[C@@H]3OCCO[C@@H]3CO[C@@]2(COS(N)(=O)=O)O1 | 0 | –
CB1O[C@@H]2[C@@H](CO[C@@]3(COS(N)(=O)=O)OC(C)(C)O[C@@H]23)O1 | 0 | Block [2]: 50%
CC1(C)O[C@H]2[C@@H]3O[C@](C)(C(C)(C)C)O[C@@H]3CO[C@@]2(COS(N)(=O)=O)O1 | 0 | –
CSC(=O)O[C@H]1CO[C@@]2(COS(N)(=O)=O)OC(C)(C)O[C@H]2[C@@H]1I | 90 | Block [4]: 0%; ED50 [3]: 30 mg/kg
NS(=O)(=O)OC[C@]12CCC[C@H]1[C@@H]1C[C@@H]1CC2 | 0 | –
CC1(C)O[C@@H]2[C@@H](CO[C@@]3(CCCOS(N)(=O)=O)OC(C)(C)O[C@@H]23)O1 | 0 | –
CC1(C)O[C@H]2[C@@H]3O[C@H](c4ccccc4)O[C@@H]3CO[C@@]2(COS(N)(=O)=O)O1 | 20 | Block [5]: 0%
CCO[C@@H]1O[C@@H]2[C@@H](CO[C@@]3(COS(N)(=O)=O)OC(C)(C)O[C@@H]23)O1 | 0 | –
CC1(C)O[C@@H]2[C@@H](CO[C@@]3(CCOS(N)(=O)=O)OC(C)(C)O[C@@H]23)O1 | 0 | –
CC1(C)O[C@H]2[C@@H]3OB(c4ccccc4)O[C@@H]3CO[C@@]2(COS(N)(=O)=O)O1 | 0 | –
COc1ccc(NS(=O)(=O)OC[C@@]23OC[C@H]4OS(=O)(=O)O[C@H]4[C@@H]2OC(C)(C)O3)cc1 | 0 | –
COC1(OC)O[C@@H]2[C@@H](CO[C@@]3(COS(N)(=O)=O)OC(C)(C)O[C@@H]23)O1 | 0 | –
CCC(OS(N)(=O)=O)[C@@]12OC[C@H]3OC(C)(C)O[C@H]3[C@@H]1OC(C)(C)O2 (stereo partly drawn) | 0 | –
CC1(C)O[C@H]2[C@@H]3OC(=O)O[C@@H]3CO[C@@]2(COS(N)(=O)=O)O1 | 0 | Block [2]: 70%
